The source made the active and inactive calls. The rule behind the calls is not given here.
Assays:
Brain [1] = assay: Induction of neurogenesis in CD-1 mouse brain at 10 nM, INH administered once daily for 3 days by confocal microscopic analysis; type: functional, tissue-based; details: time 3.0 day
Outline: (§1)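 Male CD1 mice, 2 months old, received 12 μL/day intranasally for 3 days, given as 3 μL portions alternating nostrils with the neck extended. Vehicle was saline; treatment was randomized and coded. BrdU 100 mg/kg i.p. was given on the last day. BrdU and DCX in the SVZ were detected by immunohistochemistry in every fifth section (6–8 per brain) at 20×, with blinded counting. n = 6/group; t-test versus vehicle.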

Brain [2] = assay: Induction of neurogenesis in CD-1 mouse brain assessed as increase in number of proliferative neuronal progenitors at 10 nM, INH administered once daily for 3 days by confocal microscopic analysis; type: functional, tissue-based; details: time 3.0 day; outline: as §1
Brain [3] = assay: Induction of neurogenesis in CD-1 mouse brain at 100 nM, INH administered once daily for 3 days by confocal microscopic analysis; type: functional, tissue-based; details: time 3.0 day; outline: as §1
Brain [4] = assay: Induction of neurogenesis in CD-1 mouse brain at 5 uM, INH administered once daily for 3 days by confocal microscopic analysis; type: functional, tissue-based; details: time 3.0 day; outline: as §1
Brain [5] = assay: Induction of neurogenesis in CD-1 mouse brain assessed as increase in number of BrdU labeled proliferating cells at 10 nM, INH administered once daily for 3 days by confocal microscopic analysis; type: functional, tissue-based; details: time 3.0 day; outline: as §1
Neural Progenitor Cell [6] = assay: Induction of cell proliferation in mouse SVZ-derived neural progenitor cells assessed as neurosphere formation at up to 0.5 uM measured after 72 hrs by phase contrast microscopic analysis; type: functional, tissue-based; details: dose microM <=0.5, time 72.0 hrs
Outline: (§2)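 NPCs were isolated from the SVZ of postnatal day 7 CD1 mice and grown as floating neurospheres with bFGF. Increasing compound concentrations were added at seeding. After 72 h, neurosphere area was measured from phase-contrast images and expressed as % of bFGF-only control. Runs were in triplicate, at least […] independent times; mean ± SEM of nine measurements, two-tailed unpaired t-test.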

Brain [7] = assay: Induction of neurogenesis in CD-1 mouse brain assessed as increase in total neuronal progenitors double cortin cells at 10 nM, INH administered once daily for 3 days by confocal microscopic analysis; type: functional, tissue-based; details: time 3.0 day; outline: as §1
[8] = Induction of TGFalpha release in serum-starved HEK293T cells coexpressing GFP fused mCherry assessed as reduction in mCherry/GFP ratio at 0.5 uM measured up to 180 mins by time-lapse microscopic analysis relative to control; type: functional, Homo sapiens, HEK-293T; design: scale not given: the % may be the effect or the level left; details: time min <=180
Outline: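 HEK293T transfected with mCherry-TGFα-GFP fusion (mCherry N-terminal, GFP C-terminal), left overnight, then serum-starved 30 min in serum-free FluoroBrite DMEM. Compound added at 0.5 µM; live time-lapse imaging over 180 min. Membrane mCherry/GFP ratio normalized to pre-stimulation average; mean normalized ratio, n = 40.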

Neural Progenitor Cell [9] = assay: Induction of cell proliferation in mouse SVZ-derived neural progenitor cells assessed as neurosphere formation at up to 5 uM measured after 72 hrs by phase contrast microscopic analysis; type: functional, tissue-based; details: dose microM <=5, time 72.0 hrs; outline: as §2
HEK-293T = assay: Induction of TGFalpha release in serum-starved HEK293T cells coexpressing GFP fused mCherry assessed as reduction in mCherry/GFP ratio at 0.5 uM measured up to 180 mins by time-lapse microscopic analysis; type: functional, cell-based; details: Homo sapiens, time min <=180
Outline: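 HEK293T cells transfected with an mCherry-TGFα-GFP fusion (mCherry N-terminal, GFP C-terminal) and left overnight. Cells were then serum-starved 30 min in serum-free medium. Compounds were added at 0.5 μM and time-lapse imaging ran for 180 min. Membrane mCherry/GFP ratio was normalized to the pre-stimulation average, and the mean of n = 40 was reported.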

Brain [10] = assay: Induction of neurogenesis in CD-1 mouse brain assessed as increase in number of BrdU labeled proliferating cells at 5 uM, INH administered once daily for 3 days by confocal microscopic analysis; type: functional, tissue-based; details: time 3.0 day
Outline: (§3)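 Healthy 2-month-old male CD1 mice given intranasal solution daily for 3 days, 12 µL/day in saline vehicle (3 µL per delivery, alternating nostrils). BrdU 100 mg/kg i.p. on the last day. SVZ sections immunostained for BrdU and DCX. Positive cells counted blinded in every fifth section (6–8 per brain) at 20×. Values are per mm3; mean ± SEM, n = 6 per group.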

Brain [11] = assay: Induction of neurogenesis in CD-1 mouse brain assessed as increase in number of proliferative neuronal progenitors at 5 uM, INH administered once daily for 3 days by confocal microscopic analysis; type: functional, tissue-based; details: time 3.0 day; outline: as §3

SMILES | Activity [8] | Activity (Neural Progenitor Cell [9]) | Activity (HEK-293T) | also measured
CC1=C[C@H]2[C@@]3(O)[C@H](C)[C@@H](OC(=O)C(C)C)[C@]4(OC(=O)C(C)C)[C@H]([C@@H]3C=C(CO)C[C@]2(O)C1=O)C4(C)C | – | – | – | Activity (Brain [1]): Active; Activity (Brain [2]): Active; Activity (Brain [3]): inactive; Activity (Brain [4]): inactive; Activity (Brain [5]): Active; Activity (Neural Progenitor Cell [6]): Active; Activity (Brain [7]): Active
CC1=C[C@H]2[C@@]3(O)[C@H](C)[C@@H](OC(=O)C(C)C)[C@]4(OC(=O)Cc5ccccc5)[C@H]([C@@H]3C=C(CO)C[C@]2(O)C1=O)C4(C)C | 25% | – | – | –
CC1=C[C@H]2[C@@]3(O)[C@H](C)[C@@H](O)[C@]4(OC(=O)C(C)C)[C@H]([C@@H]3C=C(CO)C[C@]2(O)C1=O)C4(C)C | – | inactive | inactive | –
CC1=C[C@H]2[C@@]3(O)[C@H](C)C[C@]4(OC(=O)Cc5ccccc5)[C@H]([C@@H]3C=C(CO)C[C@]2(O)C1=O)[C@@]4(C)COC(=O)C(C)C | – | Active | Active | Activity (Neural Progenitor Cell [6]): Active
CC1=C[C@H]2[C@@]3(O)[C@H](C)[C@@H](OC(=O)Cc4ccccc4)[C@]4(OC(=O)Cc5ccccc5)[C@H]([C@@H]3C=C(CO)C[C@]2(O)C1=O)C4(C)C | 25% | – | – | –
CC1=C[C@H]2[C@@]3(O)[C@H](C)[C@@H](O)[C@]4(O)[C@H]([C@@H]3C=C(CO)C[C@]2(O)C1=O)C4(C)C | – | – | inactive | –
C/C=C(/C)C(=O)O[C@@H]1[C@@H](C)[C@@]2(O)[C@@H](C=C(CO)C[C@]3(O)C(=O)C(C)=C[C@@H]23)[C@@H]2C(C)(C)[C@]12OC(=O)C(C)C | 15% | – | – | –
CC(=O)O[C@@H]1[C@@H](C)[C@@]2(O)[C@@H](C=C(CO)C[C@]3(O)C(=O)C(C)=C[C@@H]23)[C@@H]2C(C)(C)[C@]12OC(C)=O | 15% | Active | – | Activity (Brain [10]): Active; Activity (Brain [11]): Active
CC1=C[C@H]2[C@@]3(O)[C@H](C)[C@@H](OC(=O)Cc4ccccc4)[C@]4(OC(=O)C(C)C)[C@H]([C@@H]3C=C(CO)C[C@]2(O)C1=O)C4(C)C | 25% | – | – | –

Source: ChEMBL document CHEMBL5030518, “Phorbol Diesters and 12-Deoxy-16-hydroxyphorbol 13,16-Diesters Induce TGFα Release and Adult Mouse Neurogenesis” (2021)
